From ChEMBL document CHEMBL4406857, “Discovery of new small molecule inhibitors targeting isocitrate dehydrogenase 1 (IDH1) with blood-brain barrier penetration” (Eur J Med Chem, 2019) come the findings set out here.

Data set [1] has as its target T1, Isocitrate dehydrogenase [NADP] cytoplasmic (Homo sapiens, UniProt O75874, R132C). Put plainly: Inhibition of recombinant human C-terminal His8-tagged IDH1 R132C mutant expressed in Escherichia coli BL21 assessed as reduction in NADPH consumption using alpha-ketoglutarate as substrate preincubated for 60 mins followed by substrate addition and measured for 60 mins in presence of NADPH by diaphorase/resazurin-based fluorescence assay.

Data set [2] has as its target Isocitrate dehydrogenase [NADP] cytoplasmic (Homo sapiens, UniProt O75874, R132H). Put plainly: Inhibition of recombinant human C-terminal His8-tagged IDH1 R132H mutant expressed in Escherichia coli BL21 assessed as reduction in NADPH consumption using alpha-ketoglutarate as substrate preincubated for 60 mins followed by substrate addition measured for 60 mins in presence of NADPH by diaphorase/resazurin-based assay.

Data set [3] concerns the target Isocitrate dehydrogenase [NADP] cytoplasmic (Homo sapiens, UniProt O75874). Put plainly: Inhibition of wild type recombinant human C-terminal His8-tagged IDH1 expressed in Escherichia coli BL21 assessed as reduction in NADP consumption using DL-isocitrate as substrate preincubated for 60 mins followed by substrate addition and measured for 60 mins in presence of NADP by diaphorase/resazurin-based fluorescence assay.

Data set [4] concerns the target T1, Isocitrate dehydrogenase [NADP] cytoplasmic. Put plainly: Inhibition of IDH1 R132C mutant in human HT1080 cells assessed as reduction in 2-HG production incubated with compound for 48 hrs by D2HG assay kit based fluorescence assay. Format: cell-based.
The nature of data set [5]: Clearance in ICR mouse at 1 mg/kg, iv measured upto 24 hrs by LCMS analysis. The following applies: in vivo. Format: ADME, organism-based. The procedure, abridged: (§1)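 Male ICR mice (6-8 weeks, 20-25 g), nine animals, dosed 1 mg/kg by slow intravenous injection or 5 mg/kg orally. Blood sampled into EDTA at 5 min (iv only), 15 min, 30 min, 1, 2, 4, 8 and 24 h. Plasma stored at -20 °C, prepared by acetonitrile protein precipitation with dexamethasone internal standard, and analysed for parent compound. Values are means of three replicates.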

The nature of data set [6]: Volume of distribution at steady state in ICR mouse at 1 mg/kg, iv measured upto 24 hrs by LCMS analysis. It is filed as ADME, organism-based. The note with it: in vivo, read-out: Vdss. The procedure, abridged: as §1
Data set [7] in a line: Half life in ICR mouse at 1 mg/kg, iv measured upto 24 hrs by LCMS analysis. Format: ADME, organism-based. The note with it: in vivo. The procedure, abridged: as §1
Data set [8] is described as follows: AUC in ICR mouse at 1 mg/kg, iv measured upto 24 hrs by LCMS analysis. Format: ADME, organism-based. Details: time < 24 hr, dose 1 mg/kg, route intravenous; call rule not given here. The following applies: in vivo. The procedure, abridged:
as §1

The nature of data set [9]: Cmax in ICR mouse at 5 mg/kg, po measured upto 24 hrs by LCMS analysis. Format: ADME, organism-based. The following applies: in vivo. Details: dose 5 mg/kg, route oral. The procedure, abridged: as §1
A short description of data set [10]: Half life in ICR mouse at 5 mg/kg, po measured upto 24 hrs by LCMS analysis. It is filed as ADME, organism-based. The note with it: in vivo. The procedure, abridged: as §1
The nature of data set [11]: AUC in ICR mouse at 5 mg/kg, po measured upto 24 hrs by LCMS analysis. Format: ADME, organism-based. Set-up: dose 5 mg/kg, time < 24 hr, route oral. The note with it: in vivo. The procedure, abridged: as §1
The nature of data set [12]: Oral bioavailability in ICR mouse at 5 mg/kg measured upto 24 hrs by LCMS analysis. It is filed as ADME, organism-based. The following applies: in vivo; for F: 24 h; for bioavailability: ICR. The procedure, abridged: as §1
The nature of data set [13]: Drug uptake in plasma of athymic BALB/c nude mouse xenografted with human HT1080 cells at 50 mg/kg, po administered as a single dose via gavage measured upto 24 hrs post dosing by LC-MS/MS analysis. The following applies: in vivo. Format: ADME, organism-based. The procedure, abridged:
(§2)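 Female athymic nude mice carrying subcutaneous right-flank HT1080 xenografts (5 × 10^6 cells in PBS/Matrigel 1:1). Compound given by oral gavage as a suspension in 0.5% MC + 0.5% Tween 80 in water, 10 ml/kg. Blood taken by orbital sinus bleed; brain and tumour collected at 2, 6, 12 and 24 h, homogenized in PBS. Samples acetonitrile-precipitated with dexamethasone internal standard and measured by LC/MS/MS.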

The nature of data set [14]: Drug uptake in brain of athymic BALB/c nude mouse xenografted with human HT1080 cells at 50 mg/kg, po administered as a single dose via gavage measured upto 24 hrs post dosing by LC-MS/MS analysis. The note with it: in vivo. It is filed as ADME, organism-based. The procedure, abridged: as §2
A short description of data set [15]: Drug uptake in tumor of athymic BALB/c nude mouse xenografted with human HT1080 cells at 50 mg/kg, po administered as a single dose via gavage measured upto 24 hrs post dosing by LC-MS/MS analysis. Format: ADME, organism-based, Neoplasm. The following applies: in vivo. The procedure, abridged: as §2

T1 sequence (O75874 2-414 R132C limits assumed): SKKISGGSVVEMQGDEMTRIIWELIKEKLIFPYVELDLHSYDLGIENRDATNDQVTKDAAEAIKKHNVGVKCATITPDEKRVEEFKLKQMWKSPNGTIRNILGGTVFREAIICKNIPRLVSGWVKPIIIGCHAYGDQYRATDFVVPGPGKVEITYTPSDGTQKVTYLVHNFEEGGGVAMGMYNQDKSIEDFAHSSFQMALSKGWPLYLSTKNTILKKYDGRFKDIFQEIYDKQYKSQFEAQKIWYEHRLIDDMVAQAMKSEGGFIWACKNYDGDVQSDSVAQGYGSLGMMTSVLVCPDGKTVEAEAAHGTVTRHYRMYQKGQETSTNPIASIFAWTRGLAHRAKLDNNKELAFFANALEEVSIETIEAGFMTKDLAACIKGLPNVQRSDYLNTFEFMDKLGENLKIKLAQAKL
Sequence of Isocitrate dehydrogenase [NADP] cytoplasmic (Homo sapiens, UniProt O75874, R132H) (O75874 2-414 R132H limits assumed): as the sequence (O75874 2-414 R132C limits assumed) above, with C131H counted along it
Sequence of Isocitrate dehydrogenase [NADP] cytoplasmic (Homo sapiens, UniProt O75874) (O75874 whole entry): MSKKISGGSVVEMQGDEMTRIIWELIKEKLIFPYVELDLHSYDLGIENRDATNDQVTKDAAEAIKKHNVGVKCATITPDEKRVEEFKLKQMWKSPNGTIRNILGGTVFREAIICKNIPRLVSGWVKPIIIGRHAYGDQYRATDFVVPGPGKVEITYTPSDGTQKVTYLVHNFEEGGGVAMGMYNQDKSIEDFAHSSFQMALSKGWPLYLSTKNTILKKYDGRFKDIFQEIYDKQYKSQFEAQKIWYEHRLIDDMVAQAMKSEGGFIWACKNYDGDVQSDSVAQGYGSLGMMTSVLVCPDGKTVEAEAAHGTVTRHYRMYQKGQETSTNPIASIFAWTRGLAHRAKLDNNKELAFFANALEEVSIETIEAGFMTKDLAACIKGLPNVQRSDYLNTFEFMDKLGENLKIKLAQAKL

In the case of `C[C@H](Nc1nccc(N2C(=O)OC[C@@H]2[C@H](C)F)n1)c1ncn2c1CCc1c(Cl)cccc1-2`, the IC50 was 81.9 nM in data set [1] and 24.1 nM in data set [2].

On to `COc1ccc2c(c1)OCc1c([C@H](C)Nc3nccc(N4C(=O)OC[C@@H]4[C@H](C)F)n3)ncn1-2`, for which the results for the IC50 in [1] and in data set [2] were 154 nM and 61.9 nM, respectively.

For `C[C@H](Nc1nccc(N2C(=O)OC[C@@H]2c2ccccc2)n1)c1ncn2c1CCc1cc(C(F)(F)F)ccc1-2`, the IC50 in [1] worked out at 14.2 nM; in [2], 15.5 nM.

On to `C[C@H](Nc1nccc(N2CC3(CC3)OC2=O)n1)c1ncn2c1CCc1cc(C(F)(F)F)ccc1-2`, for which the IC50 in [1] is 5860 nM; in data set [2], more than 10000 nM.

With `C[C@H](Nc1nccc(N2C(=O)OC[C@@H]2[C@H](C)F)n1)c1ncn2c1COc1cc(C(F)(F)F)ccc1-2`, the IC50 in data set [3] stood at 2840 nM; in data set [1], 9.4 nM; in data set [2], 2.7 nM; in data set [4] it was 12 nM. Besides, the clearance in data set [5] is 30 mL/min/kg. In data set [6], the Vd was found to be 5.2 L/kg. In addition, the results for the half-life in [7] and in data set [10] were 2.1 h and 2.5 h, respectively. For the same molecule, the AUC at 24 h in data set [8] amounted to 1.02 µM·h; in [11] it was 8.46 µM·h. The molecule further came in with a Cmax in data set [9] of 1120 nM. In data set [12], the F is 152%.

For the molecule `CC(C)[C@H]1COC(=O)N1c1ccnc(N[C@@H](C)c2ncn3c2CCc2cc(C(F)(F)F)ccc2-3)n1`, the IC50 in data set [1] stood at 9.3 nM; in data set [2], 1 nM; in data set [4], 12.5 nM. The molecule further yielded a clearance in data set [5] of 109 mL/min/kg. Besides, in data set [6], the Vd was 3 L/kg. The half-life is 0.5 h in data set [7] and 2 h in [10]. The AUC at 24 h in [8] worked out at 0.312 µM·h; in data set [11] it was 1.65 µM·h. This molecule registered a Cmax in data set [9] of 730 nM. The bioavailability in [12] was determined as 109%.

With `C[C@H](Nc1nccc(N2C(=O)OC[C@@H]2[C@H](C)F)n1)c1ncn2c1CCc1cc(F)ccc1-2`, the results for the IC50 in data set [1] and in data set [2] were 44.5 nM and 47.8 nM, respectively.

Regarding `C[C@H](Nc1nccc(N2C(=O)OC[C@@H]2[C@H](C)F)n1)c1ncn2c1sc1cc(C(F)(F)F)ccc12`, the IC50 in [1] was 17.3 nM; in [2] it was 19.2 nM.

For the molecule `C[C@H](Nc1nccc(N2C(=O)OC[C@@H]2[C@H](C)F)n1)c1ncn2c1CCCc1cc(C(F)(F)F)ccc1-2`, the IC50 in data set [1] worked out at 43.5 nM; in data set [2], 44.3 nM.

As for `C[C@H](Nc1nccc(N2C(=O)OC[C@@H]2[C@H](C)F)n1)c1ncn2c1CCc1cc(Cl)ccc1-2`, the IC50 in data set [1] amounted to 15.3 nM; in data set [2], 2.3 nM; in [4] it was 53.7 nM. The same molecule had a clearance in data set [5] of 50 mL/min/kg. Besides, in [6], the Vd turned out to be 4.3 L/kg. The half-life in data set [7] is 1.7 h; in [10], 3.4 h. Further, the exposure (AUC) at 24 h is 0.717 µM·h in data set [8] and 4.02 µM·h in data set [11]. This molecule also yielded a Cmax in data set [9] of 932 nM. Besides, the bioavailability in data set [12] amounted to 117%.

In the case of `C[C@H](Nc1nccc(N2C(=O)OC3(COC3)[C@@H]2c2ccccc2)n1)c1ncn2c1CCc1cc(C(F)(F)F)ccc1-2`, the values for the 50% inhibitory concentration (IC50) in data set [1] and in [2] were 9.7 nM and 33.8 nM, respectively.

Consider `C[C@H](Nc1nccc(N2C(=O)OC[C@@H]2[C@H](C)F)n1)c1ncn2c1COc1cc(Cl)ccc1-2`, for which the IC50 in data set [3] was 7100 nM; in data set [1] it was 14.4 nM; in data set [2], 2.2 nM; in data set [4], 60.3 nM. The molecule further gave a clearance in data set [5] of 39 mL/min/kg. For the same molecule, the Vd in [6] was 2.3 L/kg. Moreover, the half-life in [7] was 1 h; in data set [10], 2.4 h. For the same molecule, the area under the curve (AUC) at 24 h in data set [8] amounted to 0.917 µM·h; in [11], 5.01 µM·h. Further, the peak concentration (Cmax) in [9] is 1210 nM. The bioavailability in data set [12] came out at 109%.

Consider `CC(C)[C@@H]1N(c2ccnc(N[C@@H](C)c3ncn4c3CCc3cc(C(F)(F)F)ccc3-4)n2)C(=O)OC1(C)C`, for which the concentration for half-maximal inhibition (IC50) in data set [1] came out at 18.8 nM; in [2], 50.8 nM.

On to `CC1Cc2cc(C(F)(F)F)ccc2-n2cnc([C@H](C)Nc3nccc(N4C(=O)OC[C@@H]4[C@H](C)F)n3)c21` (stereo partly drawn), for which the figures for the half-maximal inhibitory concentration (IC50) in [1] and in data set [2] were 119 nM and 120 nM, respectively.

Turning to `C[C@H](Nc1nccc(N2C(=O)OC[C@@H]2[C@H](C)F)n1)c1ncn2c1CCc1ccc(C(F)(F)F)cc1-2`, the IC50 in [1] stood at 8 nM; in data set [2] it was 18.4 nM.

The molecule `N#Cc1ccnc(N2C(=O)CC[C@H]2C(=O)N(c2cncc(F)c2)[C@H](C(=O)NC2CC(F)(F)C2)c2ccccc2Cl)c1` [IVOSIDENIB] registered a clearance in [5] of 9 mL/min/kg. Also, the Vd in [6] was determined as 1.5 L/kg. In addition, the values for the half-life in [7] and in [10] were 2.5 h and 3.5 h, respectively. Also, the figures for the AUC at 24 h in [8] and in data set [11] were 2.97 µM·h and 11.2 µM·h, respectively. Also, in data set [9], the Cmax amounted to 2260 nM. The bioavailability in data set [12] worked out at 80%. For the same molecule, the Drug uptake entry in data set [13], in [14] and in data set [15] was “Active” each time.

As to `C[C@H](Nc1nccc(N2C(=O)OC[C@@H]2[C@H](C)F)n1)c1ncn2c1CSc1cc(C(F)(F)F)ccc1-2`, the values for the IC50 in data set [1] and in data set [2] were 24.1 nM and 23.8 nM, respectively.

With `C[C@H](Nc1ncc(F)c(N2C(=O)OC[C@@H]2[C@H](C)F)n1)c1ncn2c1CCc1cc(C(F)(F)F)ccc1-2`, the IC50 in [1] is 17 nM; in data set [2], 2.1 nM. In data set [5], this molecule gave a clearance of 21 mL/min/kg. The Vd in data set [6] amounted to 2.1 L/kg. The half-life in data set [7] was 1.4 h; in data set [10] it was 2.5 h. Also, the figures for the AUC at 24 h in data set [8] and in data set [11] were 1.52 µM·h and 12.7 µM·h, respectively. Moreover, the peak concentration (Cmax) in data set [9] was 1700 nM. Moreover, in data set [12], the F is given as 165%.

With `Cc1ccc2c(c1)CCc1c([C@H](C)Nc3nccc(N4C(=O)OC[C@@H]4[C@H](C)F)n3)ncn1-2`, the IC50 in data set [1] stood at 16.3 nM; in data set [2], 42.7 nM.

For the molecule `C[C@H](Nc1nc(Cl)cc(N2C(=O)OC[C@@H]2[C@H](C)F)n1)c1ncn2c1CCc1cc(C(F)(F)F)ccc1-2`, the IC50 in [1] was found to be 23.6 nM; in data set [2], 2.12 nM.

`CC1Cc2c([C@H](C)Nc3nccc(N4C(=O)OC[C@@H]4[C@H](C)F)n3)ncn2-c2ccc(C(F)(F)F)cc21` (stereo partly drawn): the IC50 in [1] is 93.5 nM; in [2], 128 nM.

As for `C[C@H](Nc1nccc(N2C(=O)OC[C@@H]2[C@H](C)F)n1)c1ncn2c1COc1cc(C3CC3)ccc1-2`, the IC50 came to 24.8 nM in [1] and 33.4 nM in data set [2].

For the molecule `CC(C)[C@H]1C(C)OC(=O)N1c1ccnc(N[C@@H](C)c2ncn3c2CCc2cc(C(F)(F)F)ccc2-3)n1` (stereo partly drawn), the values for the IC50 in data set [1] and in [2] were 15 nM and 42 nM, respectively.

As for `C[C@H](Nc1nccc(N2C(=O)OC[C@@H]2[C@H](C)F)n1)c1ncn2c1COc1cc(C#N)ccc1-2`, the IC50 was determined as 394 nM in data set [1] and 478 nM in data set [2].
